Screening results deposited in PubChem BioAssay by Broad Institute.
SIRT5 inh = inhibitors of human sirtuin-5 desuccinylase | inhibition, % at 15 µM | Purified SirT5, succinyl-peptide AMC, trypsin-coupled fluorescence | actives 1.1% (n = 330,000) | AID 652115 | Q9NXA8; in the data active means inhibition above about 15%; inconclusive means no clear call, values can overlap the other calls
Target sequence (Q9NXA8 whole entry, looked up): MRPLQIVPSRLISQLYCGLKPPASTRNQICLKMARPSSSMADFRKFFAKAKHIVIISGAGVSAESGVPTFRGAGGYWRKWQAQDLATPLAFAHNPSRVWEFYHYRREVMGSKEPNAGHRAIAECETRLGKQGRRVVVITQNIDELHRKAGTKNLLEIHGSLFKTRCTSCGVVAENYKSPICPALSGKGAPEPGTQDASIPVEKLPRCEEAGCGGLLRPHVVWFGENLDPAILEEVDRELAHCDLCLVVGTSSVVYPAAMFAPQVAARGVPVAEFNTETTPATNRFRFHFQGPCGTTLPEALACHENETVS
E-selectin induc = E-selectin induction on HUVECs; P16581; HUVEC E-selectin immunofluorescence imaging; normalized: neutral wells 0, TNF-alpha wells 100; activation, % at 7.58 µM; actives 0.37% (n = 260,000); AID 686992;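 active means mean E-selectin-positive cell signal at least 10% of the positive control, reached in at least 60% of replicates, without over 20% cell loss; inconclusive means no rule given, readout overlaps actives, possibly toxicity-flagged; inactive means the rest, including those meeting only one limit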
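Test system: HUVEC | Signal: Immunofluorescence imaging | Read-out: Percent E-selectin-positive cells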
DENV2 CPE rescue = protects cells from dengue virus 2 cytopathic effect. DENV2-infected cells, cytopathic effect rescue, plate reader. CPE inhibition, % at 9.99 µM. actives 1.7% (n = 350,000); in the data active means CPE inhibition above about 20%, passing the limit was not always enough; inconclusive means no clear call, values can overlap the other calls; tested in BHK-21 cells;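 further: 0% = median of neutral control wells and 100% = median of positive control wells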
Starred values were filed as active, the others as inactive; ? = inconclusive; / = no result shown. This is a sample that favours compounds with a hit; in the whole collection about 2.8% have one here.

SMILES | SIRT5 inh | E-selectin induc | DENV2 CPE rescue
O=C(CCCC(=O)Nc1cccc(Br)c1)N/N=C/c1cc([N+](=O)[O-])ccc1O | 0.2 | -1.2 | ?
C[C@@H]1CN([C@@H](C)CO)C(=O)c2cccc(NS(=O)(=O)c3ccccc3)c2O[C@@H]1CN(C)CC1CCCCC1 | 1.0 | 0.0 | 24.4*
CCC(=O)N[C@H]1C=C[C@@H](CC(=O)NCC2CC2)O[C@@H]1CO | 1.1 | -0.1 | ?
O=C(Nc1ccc(F)cc1)N1C[C@H]2[C@@H](c3ccccc31)[C@H](CO)N2C(=O)c1ccccc1F | 6.5 | 0.3 | -1.5
COc1ccc(N2C(=O)[C@@H]3[C@H](C2=O)[C@H](C(C)=O)N2c4ccccc4C=C[C@@H]32)cc1 | -0.6 | / | -1.1
CN(C)S(=O)(=O)N1CCC(Oc2ccc(C(=O)N3CCCCCC3)cc2)CC1 | / | 0.7 | 5.4
CCN(CC)S(=O)(=O)c1ccc(N2CCOCC2)c(NC(=O)c2ccc(NC(C)=O)cc2)c1 | 15.2* | 0.1 | 0.1
CCOC(=O)/C=C/c1cccc(C)c1O | -0.2 | -0.1 | -2.0
CC(=O)Nc1cccc2ncccc12 | / | / | 32.0*
CCC1=C2CC[C@H]3C(=O)N(CC)C(=O)[C@H]3[C@H]2[C@@]2(Cc3ccccc3)C(=NCCOC)OC(=O)N2C1=O | / | 0.1 | -1.8
COc1ccc2c3c([nH]c2c1)[C@@H](CO)N(Cc1ccccn1)CC31CN(Cc2cccc(F)c2)C1 | / | 0.0 | 15.9
Cc1ccc(NC(=O)CSCC(=O)Nc2ccc(S(=O)(=O)N3CCCC3)cc2)cc1 | 2.4 | -1.2 | -3.7
CC(C)(C)OC(=O)NCc1ccc(CNC(=O)c2nc[nH]c2C(=O)N2CCc3ccccc3C2)cc1 | / | -0.1 | 59.9*
Cc1cccc(NS(=O)(=O)c2csc(C(N)=O)c2)c1C | -3.4 | 50.0* | 2.5
Cc1ccc(NC(=O)CCN2CCN(CCO)CC2)cc1Br | / | / | 20.4*
O=C(CC(=O)Nc1ccccc1C(F)(F)F)Nc1ccccc1C(F)(F)F | -2.7 | 0.2 | -2.2
O=C(c1ccccc1)N1CC[C@@H]2[C@H]1c1cc(C#Cc3cccc(F)c3)ccc1N[C@@H]2CO | / | 1.1 | 42.6*
C/C=C/c1ccc2c(c1)O[C@H](CN(C)Cc1cccc(F)c1)[C@@H](C)CN([C@@H](C)CO)S2(=O)=O | 17.4* | 0.7 | 3.3
COC(=O)N/N=C/c1cn(Cc2ccc(Cl)cc2Cl)c2ccccc12 | 19.8* | / | ?
C[C@H]1CN([C@@H](C)CO)C(=O)c2cc(NS(=O)(=O)c3ccccc3)ccc2O[C@H]1CN(C)C(=O)Nc1ccccc1 | -3.7 | -0.2 | -4.6
COc1ccc2c3c([nH]c2c1)[C@H](CO)N(C(=O)Nc1ccc(F)cc1)CC31CCN(CC2CC2)CC1 | 4.2 | -0.2 | 1.1
CC(C)CC#Cc1ccc2c(c1)O[C@H](CN(C)C(=O)c1cccc(F)c1)[C@@H](C)CN([C@@H](C)CO)S2(=O)=O | 17.7* | -0.7 | 24.3*
Cc1noc(C)c1NC(=O)N(C)C[C@@H]1Oc2ncc(C#CCN(C)C)cc2C(=O)N([C@@H](C)CO)C[C@H]1C | -2.6 | -0.1 | -16.6
CO[C@@H]1CN(C)C(=O)c2ccc(NC(=O)NC3CCCCC3)cc2OC[C@@H](C)N(CC2CC2)C[C@H]1C | / | 0.0 | 11.5
COc1ccc(Cl)cc1N(C(=O)c1ccco1)C(C(=O)NC1CCCC1)c1ccco1 (stereo not drawn) | -1.9 | / | 75.0*
SMILES | SIRT5 inh | E-selectin induc | DENV2 CPE rescue
O=C(C[C@H]1CC[C@H](NC(=O)Nc2cc(F)ccc2F)[C@@H](CO)O1)NCc1ccccn1 | 1.1 | -0.4 | 13.1
CO[C@H]1CN(C)C(=O)c2cc(NS(=O)(=O)c3ccccc3)ccc2OC[C@H](C)N(C)C[C@H]1C | 1.2 | 0.3 | 27.0*
CO[C@@H]1CN(C)C(=O)c2cc(NS(C)(=O)=O)ccc2OC[C@H](C)N(Cc2ccccn2)C[C@H]1C | / | 0.1 | /
CN1c2ccc(-c3ccc(F)cc3)cc2[C@@H]2[C@@H](CCN2C(=O)c2ccncc2)[C@H]1CO | -4.2 | 1.1 | -5.2
COc1ccc(NC(=O)N2C[C@@H](O)COC[C@H]3O[C@@H](CC(=O)NC4Cc5ccccc5C4)CC[C@@H]32)cc1 | -3.6 | 0.1 | -3.9
C[C@H]1CN([C@@H](C)CO)C(=O)c2cc(NC(=O)Nc3ccccc3)ccc2O[C@@H]1CN(C)Cc1ccc(C(F)(F)F)cc1 | 2.3 | 0.2 | 1.7
C/C=C/c1ccc2c(c1)O[C@@H](CN(C)C(=O)NC1CCCCC1)[C@@H](C)CN([C@H](C)CO)S2(=O)=O | 3.3 | -0.2 | 1.9
C[C@H](CO)N1C[C@H](C)[C@@H](CN(C)Cc2ccc3c(c2)OCCN3C)OCc2ccccc2-c2c(n(C)c3ccccc23)C1=O | 5.8 | -0.1 | 37.3*
CC1(C)Cc2ccccc2-c2nc3n(c(=O)c21)CCCS3 | -3.3 | / | 1.7
Cn1c(SCc2nc(-c3ccc(Cl)cc3)no2)nnc1-c1cccs1 | 33.2* | / | /
COc1ccc(NC(=O)Nc2cccc3c2O[C@@H](CN(C)C(=O)Nc2ccc(OC)cc2)[C@H](C)CN([C@@H](C)CO)C3=O)cc1 | 0.0 | -0.1 | -0.4
C[C@@H]1CN([C@@H](C)CO)C(=O)c2cc(NC(=O)C3CC3)ccc2O[C@@H]1CN(C)CC1CC1 | 2.0 | -0.1 | -2.1
COc1ccc(NC(=O)CSCC(=O)Nc2ccc(C)c(S(=O)(=O)N3CCCCCC3)c2)cc1 | 0.6 | 0.1 | ?
Cc1ccc(-c2ccc(CN3C(C)C(=O)N(Cc4cn(Cc5ccco5)nn4)CCS3(=O)=O)cc2)cc1 (stereo not drawn) | 6.5 | 0.0 | 5.9
COCC(=O)Nc1ccc2c(c1)C(=O)N(C)[C@H]1CC[C@@H](CC(=O)NCc3cccc(F)c3)O[C@@H]1CO2 | / | -0.1 | -2.7
CC(C)CC(NC(=O)OC(C)(C)C)c1cn([C@@H](CCCCNC(=O)OC(C)(C)C)C(=O)N2CCN(C(=O)OC(C)(C)C)CC2)nn1 (stereo partly drawn) | / | 0.4 | /
CS(=O)(=O)N1CCCCN2[C@@H](CO)[C@@H](c3ccc(C4=CCCC4)cc3)[C@@H]2C1 | 2.4 | 0.0 | 29.2*
COc1ccccc1C#Cc1ccc([C@H]2[C@@H](C#N)N(C(=O)C3CC3)[C@H]2CO)cc1 | -4.1 | -0.1 | -0.7
CC(C)CCCCCCCCc1cccc(O)c1C(=O)O | 20.0* | / | 8.3
C[C@H](NC(=O)[C@@H]1N[C@@H]2c3ccc(C4=CCCCC4)c(=O)n3C[C@@H]2[C@H]1CO)c1ccccc1 | 3.5 | 0.0 | ?
